Compound activity: PubChem, several laboratories
PLCb3 inh: PLC-beta3 (human) inhibition, primary screen; Q01970; Purified PLC-beta3, fluorogenic substrate, fluorescence; inhibition, % at 12.2 µM; 370,000 compounds, 0.18% hits; in the data active = inhibition above about 11%;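 note: 0% = median of compound wells on plate and 100% = full blocker control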
KLK7 zymogen act: activators of human kallikrein-7 zymogen | P49862 | activation, % at 7 µM | 370,000 compounds, 0.9% hits | purified proKLK7, EDANS-DABCYL substrate fluorescence; 100% is mature enzyme control, 0% vehicle;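 active = activation above the mean of all tested compounds plus 3 SD, computed per campaign excluding outliers beyond control limits, cut at about 13% in these data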
DDE Tn6 FP inh: DD(E)-Tn6 binding inhibition, primary FP screen; P02675; Fibrin DD(E) TRITC-Tn6 fluorescence polarization displacement; inhibition, % at 8.3 µM; 370,000 compounds, 0.21% hits;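 active = inhibition above a per-campaign cutoff: mean of compounds within control limits plus 3 SD, cut at about 15% in these data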;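 note: 0% = median of all compound wells on the plate and 100% = blocking peptide control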
Target sequence (P02675 whole entry, looked up): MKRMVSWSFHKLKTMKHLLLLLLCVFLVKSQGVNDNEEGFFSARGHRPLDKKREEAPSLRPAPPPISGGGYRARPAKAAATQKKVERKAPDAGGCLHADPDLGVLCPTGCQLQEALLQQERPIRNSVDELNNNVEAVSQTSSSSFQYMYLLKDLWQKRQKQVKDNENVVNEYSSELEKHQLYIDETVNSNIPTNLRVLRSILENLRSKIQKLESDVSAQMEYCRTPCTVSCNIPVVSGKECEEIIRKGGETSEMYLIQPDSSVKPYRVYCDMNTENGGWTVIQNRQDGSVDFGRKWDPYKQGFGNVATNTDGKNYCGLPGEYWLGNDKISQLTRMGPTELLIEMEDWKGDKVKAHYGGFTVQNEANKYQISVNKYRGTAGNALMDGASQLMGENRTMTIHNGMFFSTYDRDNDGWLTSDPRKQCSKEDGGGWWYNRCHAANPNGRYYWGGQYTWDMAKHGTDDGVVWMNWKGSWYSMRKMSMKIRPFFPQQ
DDE Tn7 FP inh: DD(E)-Tn7 binding inhibition, primary FP screen. FP displacement of FITC-Tn7 peptide from fibrin DD(E); 0% = median of compound wells per plate. inhibition, % at 8.3 µM. 370,000 compounds, 0.13% hits. AID 720508;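 active = inhibition above the mean of compounds falling within the control limits plus 3 SD of them, cut at about 14% in these data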;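 note: 0% = plate median of compound wells and 100% = 10 µM Aha-Tn7 peptide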
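Assay system: human fibrin DD(E). Input: DD(E) 2 µM final. Medium: Tris buffer with calcium and detergent, pH 7.8. Compound dosing: single point at 8.3 µM. Timing: 10 min plus 3 h, room temperature. Technique: fluorescence polarization of the labelled Tn7 tracer. Read-out: percent inhibition. Replicates: singlicate testing.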
PLCg1 inh: PLC-gamma1 (human) inhibition, primary screen; purified PLC-gamma1, fluorogenic substrate, fluorescence; inhibition, % at 12.2 µM; 370,000 compounds, 0.84% hits; AID 720700; in the data active = inhibition above about 9.5%
CendR NRP1 mod: NRP-1/CendR interaction modulation; 360,000 compounds, 0.85% hits; O14786; FAM-RPARPAR peptide binding to NRP-1, fluorescence polarization; AID 602438; inhibition, % at 25 µM;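 active = inhibition or corrected inhibition above about 18%, plus a signal ratio from 0.5 to 1.5, limit read from the data, passing the limit was not always enough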
proKLK7 act conf: confirmation of human kallikrein-7 zymogen activators | shares compounds with KLK7 zymogen act | 3,200 compounds, 68% hits | activation, % at 7 µM | purified proKLK7, EDANS-DABCYL substrate fluorescence; scaled: vehicle 0, mature enzyme 100;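 active = activation, as change over the incubation, above the mean of all tested compounds plus 3 SD, cut at about 13% in these data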
EDANS-DABCYL int: optically interferes with EDANS-DABCYL signal, flagging KLK7 hits; AID 686952; shares compounds with KLK7 zymogen act; EDANS-DABCYL substrate fluorescence interference, no enzyme, 4 h; solvent 0%, active enzyme control 100%; activation, % at 7 µM; 3,200 compounds, 80% hits;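 active = activation above the all-compound mean plus 3 SD, ignoring values outside control-based bounds, cut at about 4.8% in these data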;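 note: value is the 4 h activation minus the activation read at time zero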
* hit, by the source's call; i = inactive; x = not tested or not shown. An excerpt weighted towards active compounds, which were near 3% of everything screened.

SMILES | PLCb3 inh | KLK7 zymogen act | DDE Tn6 FP inh | DDE Tn7 FP inh | PLCg1 inh | CendR NRP1 mod | proKLK7 act conf | EDANS-DABCYL int
O=C(O)c1cn(-c2ccc(F)cc2)c2cc(N3CCNCC3)c(F)cc2c1=O | -117 | 15* | -2 | 3 | -83 | -8 | 6 | 4
NC(=O)c1c(NC(=O)C(=O)N2CCOCC2)sc2c1CCC2 | -11 | 0 | 0 | -2 | -4 | -130 | x | x
COc1ccc(-n2nc3ccc(N)cc3n2)cc1 | i | 99* | 2 | -3 | i | -4 | 77* | 82*
C=CCn1c(=N)c(C(=O)NCCCOC)cc2c(=O)n3cc(C)ccc3nc21 | i | 143* | -8 | 7 | i | -14 | 58* | 62*
Clc1cccc(OCCN2CCNCC2)c1 | 3 | 0 | 4 | 1 | 1 | 5 | x | x
C[C@H](O)[C@@H]1C(=O)N2CCc3c([nH]c4ccccc34)[C@@H]2C[C@@H]1N(C)C(=O)Nc1cc(Cl)cc(Cl)c1 | -284 | 19* | 0 | 1 | -208 | -2 | 6 | 6.1*
CC(C)N1CC=C2C(C#N)=C(N)C(C#N)(C#N)C(c3ccccc3)C2C1 (configuration not stated) | -438 | 16* | 11 | 8 | -377 | 39 | 29* | 28*
CCOc1ccc(-c2cc(C(=O)N3CCC(C)CC3)c3ccccc3n2)cc1 | -99 | -20 | -3 | -3 | -52 | 9 | x | x
N=c1c(C(=O)NCCc2ccccc2)cc2c(=O)n3ccccc3nc2n1CCCN1CCOCC1 | -386 | 29* | -2 | -4 | -279 | -2 | 8 | 7.7*
Nc1nc2ncccc2cc1C(=O)c1c[nH]c2ccccc12 | -1 | 0 | -4 | 8 | 1 | x | x | x
CCCC1CCC2(CCCN2CCOC(=S)Nc2cccc(Cl)c2)CC1 (configuration not stated) | 3 | x | -5 | 4 | -1 | x | x | x
CC1=NN(c2ccc(Cl)cc2)C(=O)C1C(c1cccc(O)c1)c1c(C)[nH]n(-c2ccc(Cl)cc2)c1=O (configuration not stated) | x | x | x | x | x | 8 | x | x
CCC[C@H]1[C@@H](OC(=O)NCCc2c[nH]c3ccccc23)CC[C@@]23CCCN2C(=O)CCC[C@@H]13 | 1 | x | 6 | 1 | 0 | x | x | x
CN(C)S(=O)(=O)c1cccc(C(=O)N/N=C\c2ccnc3ccccc23)c1 | -1 | 0 | -3 | -3 | 1 | x | x | x
O=C1CC(O)(C(F)F)Oc2ccc3ccccc3c21 (configuration not stated) | -233 | 47* | -3 | -9 | -197 | 3 | 2 | 3
CC(=O)COc1ccc2cc(-c3ccccc3)c(=O)oc2c1 | i | 23* | 4 | 4 | i | -16 | 57* | 73*
CCc1cc2c(=O)c(-c3ccc4c(c3)OCCO4)coc2c(CN2CCCCC2C)c1O (configuration not stated) | i | 16* | -7 | 7 | i | -1 | -96 | -102
Cc1ccc(-c2cn3nc(C)c(C)nc3n2)cc1 | i | 55* | -4 | 0 | i | -20 | 59* | 56*
COc1ccc(-c2coc3cc(OC(C)=O)ccc3c2=S)cc1 | -300 | 51* | 2 | 1 | -234 | -12 | 93* | 77*
CC(COc1ccc(C(F)(F)F)cc1)CN1CCC(C(O)(c2ccccc2)c2ccccc2)CC1 (configuration not stated) | 2 | 0 | -6 | -5 | 0 | x | x | x
Nc1nc2c(C(=O)N3CCCC3)nnn2c2ccccc12 | -443 | 19* | -6 | -4 | -324 | x | 22* | 20*
O=C(NCCCN1CCN(c2ccc(F)cc2)CC1)Nc1ccccc1 | 1 | 0 | -3 | 6 | 2 | x | x | x
Cc1ccc(C(=O)Cn2c(C(=O)O)cc3ccccc32)cc1 | -8 | 0 | 3 | 2 | -2 | 0 | x | x
Cc1ccc(NC(=O)CCOc2ccccc2)c(C)c1 | x | x | x | x | x | 4 | x | x
Cc1cccc(OCc2nc(-c3cccnc3)no2)c1 | 6 | 0 | -8 | 3 | 6 | -2 | x | x
SMILES | PLCb3 inh | KLK7 zymogen act | DDE Tn6 FP inh | DDE Tn7 FP inh | PLCg1 inh | CendR NRP1 mod | proKLK7 act conf | EDANS-DABCYL int
O=C(NCc1ccccc1)c1ccc(Cl)c(S(=O)(=O)N2CCCC2)c1 | -5 | -1 | 0 | -6 | 1 | 3 | x | x
COC(=O)c1cc(-c2cccc(C#N)c2)c(=O)n2c1CCC2 | -7 | 0 | 4 | 9 | -2 | x | x | x
COc1ccc(-c2cc3ccc(OCC(=O)NCC4CCC(C(=O)O)CC4)cc3oc2=O)cc1 (configuration not stated) | i | 64* | 7 | -2 | i | -8 | 54* | 74*
O=C1c2ccccc2NC(c2ccco2)N1NS(=O)(=O)c1ccccc1 (configuration not stated) | -137 | 14* | 7 | -5 | -113 | -12 | 3 | 4.8*
C=C1[C@@H]2CC[C@H]3[C@]4(C)[C@@H](O)CC[C@@](C)(C(=O)OC)[C@H]4C[C@H](O)[C@]3(C2)[C@H]1O | 1 | 1 | -2 | 2 | 3 | x | x | x
O=C(NN=Cc1ccccc1O)C(O)c1ccccc1 (configuration not stated) | -35 | -62 | -9 | -5 | -30 | -12 | x | x
CCC[C@H]1[C@@H](NC(=O)c2cccnc2)CC[C@@]23CCCN2C(=O)CCC[C@@H]13 | -3 | x | -3 | 6 | 3 | x | x | x
COc1ccc2c(OC)c3ccoc3nc2c1OC | i | 27* | -3 | -5 | i | -12 | 31* | 62*
CCN(CC)CCNC(=O)c1cc2c(=O)n(CC)c3ccccc3c2s1 | -223 | 38* | 0 | 0 | -155 | 11 | 5 | 4
